Jurkat NFkB inh: lowers PMA/ionomycin-induced NF-kB signal in Jurkat cells; 330,000 tested, 0.53% active; inhibition, % at 4 µM; PMA/ionomycin-induced NF-kB luciferase reporter, luminescence; in the data active = inhibition above about 50%
CHOP inh: blocks CHOP induction under ER stress. CHO-K1 CHOP-promoter luciferase, tunicamycin-induced, 15-18 h. inhibition, % at 10 µM. 220,000 tested, 3.8% active. AID 2732;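 active = compounds that reduced the stress-induced luciferase reporter signal by more than about 70% of percent inhibition, limit read from the data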;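 note: 0% = tunicamycin plus vehicle and 100% = wells without tunicamycin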
697 NFkB inh: lowers PMA/ionomycin-induced NF-kB signal in 697 B cells; 697 B-cell NF-kB luciferase reporter, 16 h; inhibition, % at 4 µM; 330,000 tested, 0.33% active; in the data active = inhibition above about 35%
UPR XBP1 act: activators of adaptive arm of unfolded protein response (XBP1) | CHO-XBP1 luciferase reporter, IRE1-XBP1 UPR activation, luminescence; percent of tunicamycin response, DMSO as zero | 330,000 tested, 0.33% active | AID 463104 | activation, % at 20 µM;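 active = versus positive control, 20 µM dose yields 30% or more activation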;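 note: 100% = tunicamycin at 10 µg/mL and 0% = DMSO only wells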
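Signal: luciferase luminescence; Assay system: CHO-XBP1 luciferase reporter cells; Amount: one thousand reporter cells per well; Dosing: 20 µM single concentration, DMSO 1%; Benchmarks: high control tunicamycin 10 µg/mL final, low control DMSO vehicle only; Schedule: 6 h compound exposure at 37 °C, 5% CO2; Evaluation: percent activation relative to tunicamycin reference.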
UPR CHOP act: apoptotic UPR (CHOP) activation | CHO-CHOP luciferase reporter, luminescence; percent of tunicamycin response over DMSO baseline | activation, % at 10 µM | AID 449763 | 330,000 tested, 0.34% active;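 active = at 10 µM dose, activation of 40% or more, normalized to positive control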;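 note: 100% = tunicamycin at 10 µg/mL and 0% = DMSO alone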
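System: CHO-CHOP luciferase reporter cell line; amount: 500 cells/well; buffer or medium: F12 medium containing 10% fetal bovine serum; incubation: 6 h compound exposure at 37 °C after overnight seeding; measured by: luciferase luminescence after 10 min with Steady-Glo reagent; evaluation: % reporter activation, DMSO baseline versus tunicamycin full activation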
697 NFkB conf: inhibitors of the PMA/ionomycin-induced NF-kB reporter in 697 B cells, retest; inhibition, % at 4 µM; AID 449746; 697 B-cell NF-kB luciferase, 16 h; 2,000 tested, 35% active; shares compounds with 697 NFkB inh; in the data active = inhibition mostly above about 28%, no sharp cut-off; inactive = mostly below about 22%
An asterisk follows results filed as active. Only a selection was taken, and hits are over-represented in it overall.

For O=C(Nc1ccc2[nH]c(=S)sc2c1)Nc1ccccc1F the results were Jurkat NFkB inh -122, CHOP inh 0, 697 NFkB inh -296, UPR XBP1 act 1, UPR CHOP act 4 and 697 NFkB conf -212.
`COc1ccc(/C=N/Nc2ncnc3c2[nH]c2ccc(C)cc23)c(OC)c1OC` gave Jurkat NFkB inh -5, CHOP inh 32, 697 NFkB inh -23, UPR XBP1 act 6 and UPR CHOP act 6.
For Cc1ccc(S(=O)(=O)N2CCOCC2)cc1C(=O)c1nccn1C the results were Jurkat NFkB inh 1, CHOP inh 4, 697 NFkB inh 13, UPR XBP1 act -6 and UPR CHOP act -2.
Screening NS(=O)(=O)c1ccc(CCNCc2cccnc2)cc1 returned Jurkat NFkB inh 0, 697 NFkB inh -28, UPR XBP1 act -4 and UPR CHOP act 1.
`O=C(NNC(=O)c1ccccc1O)c1ccc(Cl)c(S(=O)(=O)N2CCc3ccccc32)c1` gave Jurkat NFkB inh -10, 697 NFkB inh 85*, UPR XBP1 act 0, UPR CHOP act 3 and 697 NFkB conf 97*.
Cc1cc(N/N=C/c2cccc([N+](=O)[O-])c2)nc(-n2nc(C)cc2C)n1 was read as Jurkat NFkB inh 0, CHOP inh 36, 697 NFkB inh 11, UPR XBP1 act 1 and UPR CHOP act 0.
Screening Cc1ccc2c(c1)COc1c3ccc(C(=O)NC(C)C)cc3nn1-2 returned Jurkat NFkB inh -120, CHOP inh -39, 697 NFkB inh -320, UPR XBP1 act 4, UPR CHOP act 5 and 697 NFkB conf -313.
`Cc1oc(-c2ccc(-c3ccccc3)cc2)nc1CN(CCO)C(C)C` gave Jurkat NFkB inh -67, 697 NFkB inh -478, UPR XBP1 act -5, UPR CHOP act 2 and 697 NFkB conf -499.
N=c1c2c(n(Cc3cccc(Cl)c3)c3c1CCC3)CCCC2 was read as Jurkat NFkB inh 41, CHOP inh 27, 697 NFkB inh 43*, UPR XBP1 act 2, UPR CHOP act 2 and 697 NFkB conf 38*.
COc1cc(/C=N/N2CCCCC2)cc([N+](=O)[O-])c1O was read as Jurkat NFkB inh 14, 697 NFkB inh 2, UPR XBP1 act -7 and UPR CHOP act -2.
`CC(C)c1ccc(OCC(O)CNC(C)c2ccccc2)cc1` (centres undefined) gave Jurkat NFkB inh 16, 697 NFkB inh 8, UPR XBP1 act -6 and UPR CHOP act 7.
Screening COc1cc(NC(=O)c2cc3c(C)nc4ccccc4c3o2)cc(OC)c1OC returned Jurkat NFkB inh 13, CHOP inh 51, 697 NFkB inh 37*, UPR XBP1 act -1, UPR CHOP act 2 and 697 NFkB conf 44*.
`CCc1cc2c(=O)n(Cc3ccco3)c(SCC(=O)NCC3CCCO3)nc2s1` (centres undefined) gave Jurkat NFkB inh 2, 697 NFkB inh -11, UPR XBP1 act -8 and UPR CHOP act -1.
For CCc1ccc(-c2cc(C(=O)N/N=C/c3ccco3)[nH]n2)cc1 the results were Jurkat NFkB inh -7, CHOP inh -33, 697 NFkB inh -45, UPR XBP1 act 6 and UPR CHOP act 1.
CCN1C(=O)c2cccc3c(S(=O)(=O)Nc4ccncc4)ccc1c23 was read as Jurkat NFkB inh -1, CHOP inh -13, 697 NFkB inh 37*, UPR XBP1 act 0, UPR CHOP act 0 and 697 NFkB conf 10.
Cn1c(-c2ccccc2)cc2onc(-c3ccccc3)c2c1=O was read as Jurkat NFkB inh -66, 697 NFkB inh -325, UPR XBP1 act -7, UPR CHOP act -6 and 697 NFkB conf -360.
Screening Cc1nnc2ccc(-c3ccc(NS(=O)(=O)c4ccccc4)cc3)nn12 returned Jurkat NFkB inh 11, 697 NFkB inh 38*, UPR XBP1 act 7, UPR CHOP act 2 and 697 NFkB conf 21.
For CCOc1ccc(-n2c(SCC(=O)Nc3ccc4c(c3)OCCO4)nc3c(c2=O)SCC3)cc1 the results were Jurkat NFkB inh -16, CHOP inh 36, 697 NFkB inh 38*, UPR XBP1 act -2, UPR CHOP act 0 and 697 NFkB conf 32*.
CCCOc1ccc(NC(=O)C(=O)NCCCn2ccnc2)cc1 was read as Jurkat NFkB inh 11, CHOP inh 17, 697 NFkB inh 56*, UPR XBP1 act -2, UPR CHOP act 1 and 697 NFkB conf 53*.
For Cc1noc(C)c1-c1ccc2ncnc(NCC3CCCCN3C)c2c1 (centres undefined) the results were Jurkat NFkB inh -20, 697 NFkB inh 36*, UPR XBP1 act -1, UPR CHOP act 1 and 697 NFkB conf 26.
`C#CCOc1ccc(CNC[C@H]2O[C@@H](n3cnc4c(N)ncnc43)[C@H](O)[C@@H]2O)cc1` gave Jurkat NFkB inh -2, 697 NFkB inh -9, UPR XBP1 act -1 and UPR CHOP act 1.
`COc1cc(SC)ccc1C(=O)OCC(=O)N1CCCC1` gave Jurkat NFkB inh -11, 697 NFkB inh -27, UPR XBP1 act 7 and UPR CHOP act 3.
CC(C)(C)c1ccc(C(=O)NC(=O)COC(=O)CCS(=O)(=O)c2ccccc2)cc1 was read as Jurkat NFkB inh -7, 697 NFkB inh 4, UPR XBP1 act 2 and UPR CHOP act 3.
`CCOc1cc(/C=C2\C(=N)N3N=CSC3=NC2=O)ccc1OS(=O)(=O)c1ccccc1` gave Jurkat NFkB inh 8, 697 NFkB inh 44*, UPR XBP1 act -7, UPR CHOP act -1 and 697 NFkB conf 19.
`CCn1cc(C(=O)O)c(=O)c2cc(F)c(N3CCN(C(=S)NC(=O)c4ccc(Br)cc4)CC3)cc21` gave Jurkat NFkB inh -21, CHOP inh 73*, 697 NFkB inh 38*, UPR XBP1 act 5, UPR CHOP act -2 and 697 NFkB conf 11.
`O=C(Nc1ccc([N+](=O)[O-])cn1)c1cccnc1` gave Jurkat NFkB inh 13, 697 NFkB inh 1, UPR XBP1 act -1 and UPR CHOP act 0.
`CCO[C@@H]1OC(C(=O)NCc2nc3ccccc3[nH]2)=C[C@H](C2CC2)[C@H]1CCCO` gave Jurkat NFkB inh 45, CHOP inh 22, 697 NFkB inh -1, UPR XBP1 act 0 and UPR CHOP act 2.
`Cc1ccc(C)c(NC(=O)CN(C)C(=O)c2cc(-c3cccs3)nn2-c2ccccc2)c1` gave Jurkat NFkB inh 10, 697 NFkB inh -10, UPR XBP1 act 0 and UPR CHOP act -1.
Screening O=C(Cc1cnn(-c2ccccc2)c1)c1ccc(O)c(O)c1O returned Jurkat NFkB inh -23, CHOP inh 13, 697 NFkB inh -80, UPR XBP1 act 0 and UPR CHOP act 0.

Screens deposited in PubChem by several laboratories.
